Bioassay records deposited in PubChem BioAssay by several laboratories.
Shown are actives, neighbours in structure and some others; about 6.7% of the full set was active somewhere.
Beta cell apopt – blocks beta cell apoptosis; INS-1E cytokine-induced death, ATP luminescence, 48 h; percent of positive-control rescue, neutral wells zero; 300,000 tested, 0.8% active; protection from apoptosis, % (no concentration beside the values);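 active = Every replicate reaches about 75%, or at least half do and their mean reaches it too, limit read from the data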;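 note: higher means more ATP so stronger rescue from cytokine killing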
CSC inhib – cancer stem cell inhibition. cancer stem cell-like cells viability, luminescence. inhibition, % at 7.5 µM. 300,000 tested, 1.1% active. AID 2717; in the data active = inhibition above about 75%; tested in HMLE shEcad cells
PREPL inhibitor – human PREPL enzyme inhibition | Q4J6C6 | recombinant PREPL, fluorescence polarization activity-based probe | inhibition, % at 5.96 µM | 320,000 tested, 0.68% active | AID 2751; in the data active = inhibition above about 43%
Target sequence (Q4J6C6 whole entry, looked up): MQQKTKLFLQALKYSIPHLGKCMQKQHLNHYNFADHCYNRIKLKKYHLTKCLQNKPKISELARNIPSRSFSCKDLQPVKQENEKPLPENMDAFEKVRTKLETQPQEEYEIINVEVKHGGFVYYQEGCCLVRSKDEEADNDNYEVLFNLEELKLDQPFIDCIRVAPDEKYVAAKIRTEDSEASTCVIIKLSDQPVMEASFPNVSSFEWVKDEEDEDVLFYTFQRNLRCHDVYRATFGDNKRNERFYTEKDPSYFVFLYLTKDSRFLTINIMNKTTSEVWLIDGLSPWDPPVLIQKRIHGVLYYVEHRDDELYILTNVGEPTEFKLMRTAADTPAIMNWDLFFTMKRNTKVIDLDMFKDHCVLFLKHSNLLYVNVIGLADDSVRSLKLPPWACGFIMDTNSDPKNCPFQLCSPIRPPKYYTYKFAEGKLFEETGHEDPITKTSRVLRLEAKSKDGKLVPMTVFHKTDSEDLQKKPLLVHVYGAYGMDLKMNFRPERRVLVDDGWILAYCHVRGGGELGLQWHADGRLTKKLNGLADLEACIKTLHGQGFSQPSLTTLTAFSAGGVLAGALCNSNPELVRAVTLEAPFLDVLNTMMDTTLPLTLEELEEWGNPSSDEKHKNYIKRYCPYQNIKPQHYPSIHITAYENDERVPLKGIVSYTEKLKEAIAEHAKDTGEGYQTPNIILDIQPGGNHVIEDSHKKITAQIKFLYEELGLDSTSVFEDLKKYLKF
NR3A LBD binder – modulates the human NR3A ligand-binding domain; 340,000 tested, 2.5% active; Tm shift relative to glycine control, % at 25 µM; NR3A LBD differential scanning fluorimetry, Tm shift; 0% = protein alone, 100% = glycine-bound protein;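 active = melting temperature shift of at least 10% of the positive control shift, at one fixed dose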
CHOP inh – CHOP inhibition in unfolded protein response. CHO-K1 CHOP-promoter luciferase, tunicamycin-induced, 15-18 h. inhibition, % at 10 µM. 220,000 tested, 3.8% active;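 active = compounds that reduced the stress-induced luciferase reporter signal by more than about 70% of percent inhibition, limit read from the data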
T cruzi repl – blocks replication of Trypanosoma cruzi; inhibition, % (no concentration beside the values); 300,000 tested, 1.4% active; T. cruzi beta-gal in NIH3T3, luminescence, 90 h; AID 1885;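 active = mean inhibition across valid replicates above about 55%, limit read from the data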;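 note: signal also drops with host cell toxicity which is not excluded here; higher percent means less beta-gal luminescence so fewer parasites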
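Assay system: NIH/3T3 fibroblasts plus reporter T. cruzi. Amount: NIH/3T3 cells, 5,000 per well. Buffer or medium: DMEM, 2% fetal bovine serum. Doses: compound pinned at 50 nL/well, DMSO. Schedule: ≥90 h infection period, 3 h prior cell attachment. Signal: luminescent β-galactosidase signal after 60 min lysis. Read-out: parasite load inhibition, %.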
Of the large screens only hits and unclear results are named; the others gave an inactive call.

CCOc1cc(/C=N/NC(=O)COc2ccc(Cl)cc2)ccc1OS(=O)(=O)c1ccccc1	CHOP inh 81.0
CCOC(=O)/C(=C/C=C1\Sc2cc(C)c(C)cc2N1CC)C(C)=O	CHOP inh 94 (no result: Beta cell apopt, CSC inhib, PREPL inhibitor)
O=C(Nc1nnc(Cc2ccccc2F)s1)c1ccccc1Cl	none (no result: CHOP inh)
O=C(NC(Nc1nc2ccc([N+](=O)[O-])cc2s1)(C(F)(F)F)C(F)(F)F)c1cccnc1	Beta cell apopt 119, CHOP inh 90, T cruzi repl 56
Oc1ccccc1-c1cc(C(F)(F)C(F)F)nc(-c2ccccc2)n1	NR3A LBD binder 14 (no result: T cruzi repl)
Cc1ccc(-n2nc3c(n2)/C(=N/O)CC/C3=N\O)cc1	none
Cc1c(N=Cc2ccco2)c(=O)n(-c2ccccc2)n1C	none (no result: T cruzi repl)
Cc1ccc(OCCSCc2nnc(NC(=O)Nc3cccc(Cl)c3)s2)cc1	NR3A LBD binder 13.9, CHOP inh 82.8
COc1ccc(CCN2CC(C(=O)OCc3ccccc3Cl)CC2=O)cc1OC (stereo unspecified)	none (no result: Beta cell apopt, CSC inhib, PREPL inhibitor, CHOP inh, T cruzi repl)
Nc1nonc1-n1nnc(C(=O)N/N=C/c2ccccc2Cl)c1CSc1ccccc1	NR3A LBD binder 30 (no result: Beta cell apopt, CSC inhib)
COc1ccc(NC(=O)Nc2ccc3c(c2)CCC3)cc1	NR3A LBD binder 14 (no result: CHOP inh)
C=CCN(C(=O)CSc1nc2c(sc3ccccc32)c(=O)n1CCN(CC)CC)c1ccccc1	T cruzi repl 82 (no result: CSC inhib)
O=C(COc1cc(Cl)c(Cl)cc1Cl)Nc1ccc([N+](=O)[O-])cc1Cl	NR3A LBD binder 10
COc1ccc(NC(=O)/C(N=Nc2cc(S(=O)(=O)Nc3ccc(OC)cc3)ccc2OC)=C(\C)O)cc1	NR3A LBD binder 11
COc1ccc(S(=O)(=O)N(C(=O)c2ccco2)c2cc3sc(=O)oc3c3ccccc23)cc1	Beta cell apopt 98.2, CHOP inh 85.1
NC(=O)CC(NC(=O)c1ccc(Br)cc1)c1ccc(NCc2ccc(F)cc2)c([N+](=O)[O-])c1 (stereo unspecified)	CSC inhib inconclusive
CCNC(=S)N(Cc1ccc2c(c1)OCO2)C1CC(=O)N(c2ccc(OC)cc2)C1=O (stereo unspecified)	NR3A LBD binder 26
CCC(Cc1ccccc1)NC(=O)CCc1ccccc1 (stereo unspecified)	none (no result: CHOP inh)
C/C(=N/Nc1cc(-c2ccccc2)nc(-c2ccccc2)n1)c1ccc(O)cc1	CSC inhib 106.3, NR3A LBD binder 34.1, CHOP inh 74.8
CCCCCCCCCCOC(=O)Cn1c(COc2ccccc2OC)[n+](C)c2ccccc21	Beta cell apopt 107.2, CSC inhib 93.2 (no result: CHOP inh)
COc1ccc(/C=C/CN2CCCC(CO)(Cc3cccc(Cl)c3)C2)cc1 (stereo unspecified)	none
O=C(CCN1C(=O)/C(=C\C=C\c2ccccc2)SC1=S)Nc1ccccc1C(=O)O	none (no result: CHOP inh)
C[C@@H]1CN([C@@H](C)CO)C(=O)Cc2cc(NC(=O)Nc3ccc(C(F)(F)F)cc3)ccc2O[C@@H]1CN(C)S(=O)(=O)c1ccc(Cl)cc1	CSC inhib 131.9, NR3A LBD binder 14.0 (no result: CHOP inh, T cruzi repl)
C/C(=N\N1CCN(c2ccccc2)CC1)c1ccc(O)cc1	NR3A LBD binder 10 (no result: Beta cell apopt, CSC inhib, PREPL inhibitor, CHOP inh)
Clc1ccc(Nc2nc(C3CC3)cs2)cc1	CHOP inh 98.4
Cc1cc(C)cc(NC(=O)Nc2ccc(NC(=O)c3ccccc3O)cc2)c1	CSC inhib 92, NR3A LBD binder 25 (no result: CHOP inh)
Oc1c(C=Nc2ccccc2)sc(=S)n1Cc1ccccc1	CHOP inh 80.3
Cc1ccc(C(=O)Nc2ncccc2O)cc1S(=O)(=O)N1CCCCC1	none (no result: CHOP inh)
CCCOc1ccc2cc(-c3ccccn3)c(=O)oc2c1	CHOP inh 70.7
CCc1ccc(NC(=S)N(CCN2CCOCC2)Cc2ccccc2F)cc1	none
c1ccc(N(c2ccccc2)c2nc(N3CCCC3)nc(-n3ccnc3)n2)cc1	CSC inhib 101, T cruzi repl 57
CCOc1ccc(OCC(=O)OCC(=O)N2CCN(S(=O)(=O)c3ccc(C)cc3C)CC2)cc1	none (no result: Beta cell apopt, CSC inhib, PREPL inhibitor, CHOP inh, T cruzi repl)
O=[N+]([O-])c1ccc(N2CCN(c3ccccc3O)CC2)cc1	none (no result: Beta cell apopt, CHOP inh)
CCc1noc(C)c1C(=O)Nc1nc(-c2ccc(Cl)cc2Cl)cs1	CHOP inh 72.9
Cn1c(=O)c(C(=O)COc2ccc(F)cc2Cl)c(N)n(Cc2ccccc2)c1=O	CHOP inh 78.8
CN(C)c1ccc(NC(=S)NC23CC4CC(CC(C4)C2)C3)cc1	Beta cell apopt 111.2 (no result: CSC inhib, CHOP inh)
Brc1ccc(Nc2ncnc3[nH]ncc23)cc1	NR3A LBD binder 25.6
O=C(CCS(=O)(=O)c1ccccc1)Nc1ccc(Cl)cn1	none (no result: CSC inhib, CHOP inh)
O=C(NC1CCCC1)c1ccccc1OCc1ccccc1	none
COc1ccc(NC(=O)CCCn2cnc3ccccc3c2=O)cc1	none (no result: Beta cell apopt, CSC inhib, CHOP inh)
COc1ccc(NS(=O)(=O)c2ccc(C)c(NC(=O)CN3C(=O)NC4(CCCC4)C3=O)c2)cc1	none (no result: CSC inhib, CHOP inh, T cruzi repl)
CCCCNC(=S)N(C)/N=C/c1c(F)cccc1F	none
Fc1ccc(-c2csc(N3CCSCC3)n2)cc1	none
CC(=O)Nc1ccc(OS(=O)(=O)c2ccc(C)cc2C)cc1	NR3A LBD binder 16
OCC1(Cc2ccc(Cl)cc2)CCN(CCCc2ccccc2)CC1	none
Cc1ccc(-c2nc(SCC(=O)NCC3CCCO3)c(-c3ccccc3)[nH]2)cc1 (stereo unspecified)	none
Cc1cc(C)c(OCCNCc2ccccc2)c(C)c1	none (no result: Beta cell apopt, CSC inhib, CHOP inh)
N#CC1=C(c2ccccc2)/C(=C/c2ccccc2)OC1=O	NR3A LBD binder 27, CHOP inh 108
CCCn1c(O)c(/C=C2\C=NN=C2c2ccccc2)sc1=S	NR3A LBD binder 15.8
C#CC(=O)N(c1ccc(OC)cc1OC)C(C(=O)NC1CCCC1)c1cccs1 (stereo unspecified)	CHOP inh 107
Cc1occc1C(=O)Nc1sc2c(c1C(N)=O)CCC(C(C)(C)C)C2 (stereo unspecified)	none
Nc1c(C(=O)N/N=C/c2ccccc2)cnn1-c1ccccc1	NR3A LBD binder 15
COc1cc(/C=N/NC(=S)NCc2ccco2)cc(OC)c1OC	NR3A LBD binder 57.9
Cn1c(SCc2ccccc2F)nnc1-c1ccccn1	none
Cc1oc2c(c1C(=O)c1ccc(Cl)cc1)C(=O)C(=O)c1ccccc1-2	T cruzi repl inconclusive (no result: Beta cell apopt, CSC inhib, PREPL inhibitor)
O=C(Cc1nnc(NC(=O)Nc2ccccc2)s1)Nc1ccccc1	NR3A LBD binder 12.4
CC(=O)Oc1ccc(CC(C(=O)O)N2C(=O)c3ccccc3C2=O)cc1 (stereo unspecified)	none (no result: CHOP inh)
N=C1C(c2ccccc2)=C(O)CN1c1cccc(S(=O)(=O)N2CCOCC2)c1	none
Cn1c(N)c(C(=O)CSc2nn(-c3ccc(F)cc3)c(=S)s2)c(=O)n(C)c1=O	NR3A LBD binder 31.3 (no result: CHOP inh, T cruzi repl)
COc1ccc(C(=O)Nc2ccc(NC(=O)c3cccs3)cc2)cc1Cl	NR3A LBD binder 34
CCOC(=O)Nc1ccc2c(COC(=O)CN(C)S(=O)(=O)c3ccc(C)cc3)cc(=O)oc2c1	none (no result: CHOP inh)
Cc1cc(C(=O)NCC(c2ccco2)N(C)C)ccc1[N+](=O)[O-] (stereo unspecified)	none (no result: CHOP inh)
c1ccc(-c2csc3ncnc(NCC4COc5ccccc5O4)c23)cc1 (stereo unspecified)	Beta cell apopt 127.1, CHOP inh 93.1
O=C(O)c1ccccc1N/C=C\[N+](=O)[O-]	none
COc1ccccc1-c1nnc(SC(C)C(=O)O)n1-c1ccccc1 (stereo unspecified)	none
COc1ccccc1NS(=O)(=O)c1cc(NC(=O)c2ccc(Cl)nc2)ccc1Cl	NR3A LBD binder 16
COc1ccc(C(=O)Nc2nnc(-c3cccs3)s2)cc1	CHOP inh 70.0
Cc1ccc(S(=O)(=O)N2CCN(c3ccc(N4CCOCC4)nn3)CC2)cc1[N+](=O)[O-]	none (no result: Beta cell apopt, CHOP inh)
COc1cc([N+](=O)[O-])ccc1NC(=S)NNC(=O)CCC(=O)Nc1ccccc1Cl	none (no result: CHOP inh)
